In publication PMC11062580 (Science Advances, 2024):

What was measured:
tau aggregation = details: phase 2 (curcumin) and phase 3 (methylene blue/LMTX) trials; cited from earlier work
AD tau fibrils = experiment: TEM of AD-extracted tau fibrils after treatment; format: biochemical; details: 0.02 mg/ml (86 μM 7-DP for MNPs-DP), 48 hours, 37°C; n = 10 images
tau K18^+ fibrils [1] = experiment: TEM of preformed tau K18+ fibrils after treatment; format: biochemical; details: 7-DP 2.5-100 μM or MNPs-DP 0.005-0.02 mg/ml, 24 hours
Body weight of PS19 mice = format: in vivo, mouse; details: 10 mg/kg i.v. weekly for 10 weeks, with intranasal mannitol; n = 13 per group
PS19 mice [2] = experiment: Novel object recognition test; format: in vivo, mouse; details: 10 mg/kg i.v. weekly for 10 weeks, n = 13
Summary of the method: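 PS19 mice seeded with K18+ fibrils, then weekly i.v. 10 mg/kg for 10 weeks with intranasal mannitol; PBS vehicle. Arena habituation was 10 min, 24 h before testing. Acquisition: two identical objects, 10 min. After 90 min in the home cage, retention: one familiar and one novel object, 10 min. Exploration was nose, mouth or forepaw contact. DR = TC/(TR + TC); […].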

tau K18^+ fibrils [3] = experiment: TEM of tau K18+ aggregation with inhibitor; format: biochemical; details: 20 μM tau K18+, 48 h; 5-100 μM peptide or MNPs-DP 0.005-0.04 mg/ml
Summary of the method: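 Recombinant tau K18+ (20 µM final, PBS pH 7.4) was aggregated with 40 µM ThT, 15 µM heparin and 1 mM DTT at 37°C with 700 rpm double orbital shaking. Test peptide was at 5–100 µM; nanoparticles at 0.005–0.04 mg/ml. For TEM, 6 µl sample went on glow-discharged carbon grids for 5 min, then 2% uranyl acetate for 2 min.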

C57BL/6J mice brain = experiment: BBB penetration, Fe in brain by ICP-MS; format: in vivo, mouse; details: 10 mg/kg tail vein with intranasal mannitol; 2 hours; n = 3 per group
Summary of the method: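 Wild-type C57BL/6J mice aged 2 months received 20 μl of 2% mannitol intranasally, then test nanoparticles at 10 mg/kg by tail vein; controls received PBS. Mice were euthanized after 2 h and perfused. Half-brains were dried at 105°C, digested in concentrated HNO3/HCl at 80°C for 2 h and diluted. Fe was quantified by ICP-MS.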

[4] = tested on: phosphorylated tau (ptau) pSer^202/Thr^205; experiment: AT8 immunohistochemistry of hippocampus; format: in vivo, mouse; details: 10 mg/kg i.v. weekly for 10 weeks; n = 6 per group
Summary of the method: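 PS19 mice seeded stereotaxically with 1.5 µl recombinant K18+ tau fibril seeds (5 µg/µl). Dosing began 2 weeks later: tail-vein 10 mg/kg weekly for 10 weeks, with intranasal mannitol; vehicle was PBS. Brain sections were stained with AT8 (pSer202/Thr205) at 4°C overnight, then biotinylated anti-mouse secondary (1:1000, 1 h, 37°C). AT8-positive staining was quantified in hippocampal CA1 and CA3.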

tau K18^+ fibrils [5] = experiment: Dot blot with anti-amyloid OC antibody; format: biochemical; details: 7-DP 2.5-100 μM or MNPs-DP 0.005-0.02 mg/ml, 24 h
tau K18^+ fibrils [6] = experiment: ThT fragmentation assay of preformed tau K18+ fibrils; format: biochemical
PS19 mice [7] = experiment: Serum AST as index of hepatic toxicity; format: in vivo, mouse; details: 10 mg/kg i.v. weekly for 10 weeks; n = 13; ELISA
PS19 mice [8] = experiment: Barnes maze test; format: in vivo, mouse; details: 10 mg/kg i.v. weekly for 10 weeks
Summary of the method: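 Mice were seeded with K18+ fibrils (2-month males, 6-month females) and given weekly tail-vein 10 mg/kg for 10 weeks plus intranasal mannitol; PBS vehicle; C57BL/6J controls. Maze had 20 holes with an escape box. Acquisition was 10 trials (2/day, 15-min interval, 2 min each). Probe came 1 day later: tunnel replaced, 90 s, with primary latency and target-hole entries. Testing was blinded and randomized.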

PS19 mice [9] = experiment: H&E histology of major organs; format: in vivo, mouse; details: 10 mg/kg i.v. weekly for 10 weeks
Summary of the method: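 Seeded PS19 mice were treated weekly i.v. at 10 mg/kg for 10 weeks with intranasal mannitol. Heart, liver, spleen, lung and kidney (n = 3) were fixed in 4% buffered formalin at 4°C overnight and embedded in paraffin. Sections of 5 µm were stained with hematoxylin and eosin.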

Molecule | clinical efficacy (tau aggregation) | fragmentation of AD-extracted tau fibrils by MNPs-DP or MNPs (AD tau fibrils) | dose-dependent number/abundance of tau K18+ fibrils under TEM (tau K18^+ fibrils [1]) | body weight of PS19 mice (Body weight of PS19 mice) | exploration of novel versus familiar object (PS19 mice [2]; 90-min interval) | discriminatory index (DI) (PS19 mice [2]; versus vehicle) | discriminatory ratio (DR) (PS19 mice [2]; versus vehicle) | counts and length of tau K18+ fibrils (TEM) (tau K18^+ fibrils [3]) | BBB penetration (C57BL/6J mice brain) | AT8-positive tau pathology in hippocampus CA1 and CA3 [4] | binding of anti-amyloid OC antibody to tau K18+ fibrils (tau K18^+ fibrils [5]) | fragmentation of preformed tau K18+ fibrils, MNPs-DP and MNPs (ThT) (tau K18^+ fibrils [6]; 20 μM tau K18+ fibrils, MNPs-DP or MNPs 0.02 mg/ml, added at 10 hours, reference 50 μM 7-DP) | dose-dependent ThT fluorescence intensity of tau K18+ fibrils (tau K18^+ fibrils [6]; 7-DP 2.5-100 μM or MNPs-DP 0.005, 0.01, 0.02 mg/ml) | serum AST levels (PS19 mice [7]) | memory function in probe trial, overall (PS19 mice [8]; compared with PBS-treated PS19 mice) | latency time to find escape hole, learning period (PS19 mice [8]; n = 13, 6 days) | histology of liver, spleen, heart, lung, kidney (PS19 mice [9]; H&E, n = 3, 100 day post-injection) | overall toxicity after 10 weeks (PS19 mice [9]; PS19 mice)
COc1cc(/C=C/C(=O)CC(=O)/C=C/c2ccc(O)c(OC)c2)ccc1O [curcumin] | have yet to show efficacy in treating disease |  |  |  |  |  |  |  |  |  |  |  |  |  |  |  |  | 
CN(C)c1ccc2nc3ccc(=[N+](C)C)cc-3sc2c1 [methylene blue/LMTX, methylene blue] | have yet to show efficacy in treating disease |  |  |  |  |  |  |  |  |  |  |  |  |  |  |  |  | 
MNPs-D-TLKIVWC [MNPs-DP] |  | fragmented AD-extracted tau fibrils after a 48-hour incubation | reduction of the abundance of tau K18^+ fibrils and a concurrent increase in the number of globular species | consistent increase in body weights | explored the novel object significantly longer than the familiar one | appeared to significantly improve the discriminatory index | appeared to significantly improve the discriminatory index (DI; Fig. 5G) and discriminatory ratio (DR) | reduced the length of tau fibrils in a dose-dependent manner | can cross the BBB | significantly limited tau pathology in both the CA1 and CA3 regions | decrease of binding to anti-amyloid OC antibody | fragmented preformed tau K18^+ fibrils as evidenced by the decrease of ThT signal | reduction of ThT fluorescence intensity | comparable to the vehicle groups | comparable performance to WT mice and a significant improvement in memory function compared with PBS-treated PS19 mice | learned a new task quicker with a shorter latency time to find the escape hole compared to the vehicle- or naked MNP-treated PS19 mice | no evidence of toxic changes or cell death in cellular structures | without apparent toxic side effects in other body systems
